Measured values of several laboratories.
Lines come from different studies, so protocols differ.
Target: Carbonic anhydrase 1 (CA1, Homo sapiens, UniProt P00915)
Read-out: enzyme activity
Action: inhibitor

With `CC1CCC(CC(=O)Nc2nnc(S(N)(=O)=O)s2)CC1` (centres unmarked) the Ki was 0.0692 µM (stopped-flow).
With `CC1CCCCC1OC(=O)c1ccc(=O)oc1` (centres unmarked) the Ki was over 100 µM (stopped-flow).
With `Nc1nc2c(ncn2COCCO)c(=O)[nH]1` the Ki was 7.31 µM.
`O=C(OCc1cn(-c2ccc([N+](=O)[O-])cc2)nn1)c1ccc(=O)oc1` gave a Ki of over 100 µM (stopped-flow).
For `NS(=O)(=O)c1cnc(NC(=O)CCc2ccccc2)s1`, the Ki was 2.43 µM (stopped-flow).
`CC[C@H]1OC(=O)[C@H](C)[C@@H](O[C@H]2C[C@@](C)(OC)[C@@H](O)[C@H](C)O2)[C@H](C)[C@@H](O[C@@H]2O[C@H](C)C[C@H](N(C)C)[C@H]2O)[C@](C)(O)C[C@@H](C)CN(C)[C@H](C)[C@@H](O)[C@]1(C)O` gave a Ki of 10.2 µM.
For `N#CSCCCCOc1ccc2c(-c3ccccc3)cc(=O)oc2c1`, the Ki was over 100 µM (stopped-flow).
The Ki of `CC(C(=O)Nc1nnc(S(N)(=O)=O)s1)C1CCCCC1` (centres unmarked) is reported as 0.0475 µM (stopped-flow).
For `Cc1cncc(CN2CCC(=C3c4ccc(Cl)cc4CCc4cccnc43)CC2)c1`, the Ki was 9.95 µM (absorbance).
`C#CCNC(=O)c1ccc(=O)oc1` has a Ki of over 100 µM (stopped-flow).
The Ki of `CN(C/C=C/C#CC(C)(C)C)Cc1cccc2ccccc12` is reported as 20.6 µM.
`NS(=O)(=O)c1nnc(NC(=O)CN2CC3CCC2CC3)s1` gave a Ki of 0.144 µM (stopped-flow).
For `Cc1c(Cl)c(=O)oc2cc(OCCCCSC#N)ccc12`, the Ki was over 100 µM (stopped-flow).
For `O=C(OCc1cn(-c2ccccc2)nn1)c1ccc(=O)oc1`, the Ki was over 100 µM (stopped-flow).
With `C[C@H]1CCC[C@H](C(=O)Nc2nnc(S(N)(=O)=O)s2)C1` (racemic) the Ki was 0.0639 µM (stopped-flow).
With `O=C(Oc1ccccc1)c1ccc(=O)oc1` the Ki was over 100 µM (stopped-flow).
`CN1CCC(=C2c3ccccc3CC(=O)c3sccc32)CC1` gave a Ki of 6.98 µM.
`CCOC(=O)c1ccc(=O)oc1` gave a Ki of over 100 µM (stopped-flow).
`CC1(C(=O)Nc2nnc(S(N)(=O)=O)s2)CCC1` has a Ki of 0.334 µM (stopped-flow).
With `CN(C)CCC(c1ccccc1)c1ccccn1` (centres unmarked) the Ki was 13.9 µM.
